ChEMBL document CHEMBL4428070, “Design, synthesis, and evaluation of 4,6-diaminonicotinamide derivatives as novel and potent immunomodulators targeting JAK3” (Bioorg Med Chem, 2016)

Key:
[1] = molecular target: Tyrosine-protein kinase JAK2 (Homo sapiens, UniProt O60674); test: Inhibition of human JAK2 assessed as reduction in phosphorylation of Biotin-Lyn-Substrate-2 after 1 hr in presence of ATP by ELISA
[2] = molecular target: T1, Tyrosine-protein kinase JAK3 (Homo sapiens, UniProt P52333); test: Inhibition of human JAK3 assessed as reduction in phosphorylation of Biotin-Lyn-Substrate-2 after 1 hr in presence of ATP by ELISA
T1 sequence (P52333 whole entry): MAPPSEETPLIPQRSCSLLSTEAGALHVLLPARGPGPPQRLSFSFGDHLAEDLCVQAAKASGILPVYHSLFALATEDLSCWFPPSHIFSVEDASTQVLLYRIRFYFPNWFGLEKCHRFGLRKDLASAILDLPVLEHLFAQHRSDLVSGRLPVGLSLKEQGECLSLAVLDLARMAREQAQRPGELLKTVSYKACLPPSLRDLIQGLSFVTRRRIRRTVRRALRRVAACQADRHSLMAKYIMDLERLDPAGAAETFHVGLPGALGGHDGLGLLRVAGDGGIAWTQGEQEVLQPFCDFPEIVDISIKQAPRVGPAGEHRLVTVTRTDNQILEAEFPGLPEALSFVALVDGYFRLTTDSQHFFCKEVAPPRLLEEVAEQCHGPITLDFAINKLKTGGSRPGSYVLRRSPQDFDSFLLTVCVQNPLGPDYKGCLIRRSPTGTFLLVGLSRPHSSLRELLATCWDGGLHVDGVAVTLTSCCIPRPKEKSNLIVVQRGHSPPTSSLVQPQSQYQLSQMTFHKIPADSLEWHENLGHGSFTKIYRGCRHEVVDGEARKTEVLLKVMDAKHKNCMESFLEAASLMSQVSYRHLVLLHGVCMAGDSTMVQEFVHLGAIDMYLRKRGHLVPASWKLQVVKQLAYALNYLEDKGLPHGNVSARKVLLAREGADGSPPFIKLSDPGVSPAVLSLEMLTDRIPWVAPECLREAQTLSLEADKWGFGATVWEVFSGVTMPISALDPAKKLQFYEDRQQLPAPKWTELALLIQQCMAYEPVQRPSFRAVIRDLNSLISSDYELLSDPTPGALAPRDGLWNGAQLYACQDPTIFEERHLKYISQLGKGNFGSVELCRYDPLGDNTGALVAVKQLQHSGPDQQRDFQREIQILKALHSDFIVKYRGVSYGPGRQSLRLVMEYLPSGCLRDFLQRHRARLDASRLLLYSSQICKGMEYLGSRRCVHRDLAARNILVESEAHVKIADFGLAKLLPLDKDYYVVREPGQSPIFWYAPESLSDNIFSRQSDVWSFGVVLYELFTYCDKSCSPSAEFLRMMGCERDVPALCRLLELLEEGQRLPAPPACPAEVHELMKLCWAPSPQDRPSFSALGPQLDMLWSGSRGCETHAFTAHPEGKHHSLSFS

[3] = molecular target: Tyrosine-protein kinase JAK1 (Homo sapiens, UniProt P23458); test: Inhibition of human JAK1 assessed as reduction in phosphorylation of Biotin-Lyn-Substrate-2 after 1 hr in presence of ATP by ELISA
[4] = molecular target: Voltage-gated inwardly rectifying potassium channel KCNH2 (Homo sapiens, UniProt Q12809); test: Inhibition of human ERG expressed in CHO-K1 cells after 10 mins by Rb efflux assay; assay type: cell-based
[5] = molecular target: Tyrosine-protein kinase JAK3 (Homo sapiens) (UniProt P52333); test: Inhibition of human JAK3 assessed as phosphorylation of Biotin-Lyn-Substrate-2 at 1 uM after 1 hr in presence of ATP by ELISA
[6] = molecular target: RAC-alpha serine/threonine-protein kinase (Homo sapiens) (UniProt P31749); test: Inhibition of AKT1 (unknown origin) at 1 uM
[7] = Effective permeability of the compound at pH 6.5 by PAMPA; assay type: ADME; details: read-out: Peff
Summary of the method: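 Parallel artificial membrane permeability assay, donor buffer pH 6.5; effective permeability reported in cm/sec (n=3).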

Rattus norvegicus [8] = test: Immunomodulatory activity in ACI-to-Lewis rat heterotopic cardiac transplant model assessed as cardiac allograft survival at 10 mg/kg, po coadministered with tacrolimus at 0.02 mg/kg, im dosed from day of transplantation once daily for 14 consecutive days; assay type: functional
Summary of the method: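 ACI rat hearts transplanted heterotopically into Lewis recipients. Oral drug given once daily for 14 consecutive days starting on the day of operation. In the combination arm, tacrolimus was given intramuscularly once daily. Cardiac allograft survival was checked by daily palpation for 28 days and expressed as median survival time (MST).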

[9] = molecular target: Tyrosine-protein kinase BTK (Homo sapiens) (UniProt Q06187); test: Inhibition of BTK (unknown origin) at 1 uM
[10] = molecular target: T2, CDK2/Cyclin A2 (Homo sapiens) (UniProt P24941+P20248); test: Inhibition of CDK2/CycA (unknown origin) at 0.01 uM; assay type: protein-complex assay
[11] = Half life in rat at 1 mg/kg, iv; assay type: ADME, organism-based; details: in vivo
[12] = molecular target: T2, CDK2/Cyclin A2 (Homo sapiens); test: Inhibition of CDK2/CycA (unknown origin) at 1 uM; assay type: protein-complex assay
[13] = molecular target: Mitogen-activated protein kinase kinase kinase 9 (Homo sapiens) (UniProt P80192); test: Inhibition of MLK1 (unknown origin) at 0.1 uM
[14] = molecular target: Mitogen-activated protein kinase kinase kinase 9 (Homo sapiens) (UniProt P80192); test: Inhibition of MLK1 (unknown origin) at 0.01 uM
[15] = molecular target: Bone morphogenetic protein receptor type-1A (Homo sapiens) (UniProt P36894); test: Inhibition of BMPR1A (unknown origin) at 1 uM
[16] = AUC (0 to 24 hrs) in rat at 1 mg/kg, po; assay type: ADME, organism-based; parameters: dose 1 mg/kg, time < 24 hr, route oral; details: in vivo
[17] = molecular target: T2, CDK2/Cyclin A2 (Homo sapiens); test: Inhibition of CDK2/CycA (unknown origin) at 0.1 uM; assay type: protein-complex assay
[18] = Tmax in rat at 1 mg/kg, po; assay type: ADME, organism-based; details: in vivo
[19] = molecular target: Serine/threonine-protein kinase Chk1 (Homo sapiens) (UniProt O14757); test: Inhibition of CHK1 (unknown origin) at 1 uM
[20] = molecular target: Ephrin type-A receptor 2 (Homo sapiens) (UniProt P29317); test: Inhibition of EPHA2 (unknown origin) at 1 uM
[21] = molecular target: Aurora kinase C (Homo sapiens) (UniProt Q9UQB9); test: Inhibition of AurC (unknown origin) at 1 uM
[22] = molecular target: High affinity nerve growth factor receptor (Homo sapiens) (UniProt P04629); test: Inhibition of TRKA (unknown origin) at 0.1 uM
[23] = molecular target: Focal adhesion kinase 1 (Homo sapiens) (UniProt Q05397); test: Inhibition of FAK (unknown origin) at 1 uM
[24] = molecular target: Tyrosine-protein kinase ABL1 (Homo sapiens) (UniProt P00519); test: Inhibition of ABL (unknown origin) at 1 uM
[25] = molecular target: Mitogen-activated protein kinase kinase kinase 9 (Homo sapiens) (UniProt P80192); test: Inhibition of MLK1 (unknown origin) at 1 uM
[26] = Intrinsic clearance in human liver microsomes in presence of NADPH; assay type: ADME, Microsome; details: read-out: CLH
Summary of the method: (§1)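 Incubation with rat or human liver microsomes plus NADPH-generating system; intrinsic clearance expressed as mL/min/kg (n=2).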

[27] = Cmax in rat at 1 mg/kg, po; assay type: ADME, organism-based; parameters: dose 1 mg/kg, route oral; details: in vivo
[28] = molecular target: Receptor tyrosine-protein kinase erbB-2 (Homo sapiens) (UniProt P04626); test: Inhibition of HER2 (unknown origin) at 1 uM
[29] = Oral bioavailability in rat at 1 mg/kg; assay type: ADME, organism-based; details: in vivo
[30] = molecular target: High affinity nerve growth factor receptor (Homo sapiens) (UniProt P04629); test: Inhibition of TRKA (unknown origin) at 1 uM
[31] = molecular target: Tyrosine-protein kinase ZAP-70 (Homo sapiens) (UniProt P43403); test: Inhibition of ZAP70 (unknown origin) at 1 uM
[32] = AUC (0 to 24 hrs) in rat at 1 mg/kg, iv; assay type: ADME, organism-based; parameters: dose 1 mg/kg, time < 24 hr, route intravenous; details: in vivo
[33] = molecular target: Casein kinase I isoform delta (Homo sapiens) (UniProt P48730); test: Inhibition of CK1delta (unknown origin) at 1 uM
[34] = molecular target: Calcium/calmodulin-dependent protein kinase type II subunit alpha (Homo sapiens) (UniProt Q9UQM7); test: Inhibition of CaMK2alpha (unknown origin) at 1 uM
[35] = molecular target: Epidermal growth factor receptor (Homo sapiens) (UniProt P00533); test: Inhibition of EGFR (unknown origin) at 1 uM
[36] = Total clearance in rat at 1 mg/kg, iv; assay type: ADME, organism-based; details: in vivo
[37] = Volume of distribution at steady state in rat at 1 mg/kg, iv; assay type: ADME, organism-based; details: in vivo, read-out: Vdss
[38] = Intrinsic clearance in rat liver microsomes in presence of NADPH; assay type: ADME, Microsome; details: read-out: CLH; summary of the method: as §1
[39] = molecular target: High affinity nerve growth factor receptor (Homo sapiens) (UniProt P04629); test: Inhibition of TRKA (unknown origin) at 0.01 uM
[40] = molecular target: Angiopoietin-1 receptor (Homo sapiens) (UniProt Q02763); test: Inhibition of TIE2 (unknown origin) at 1 uM
Rattus norvegicus [41] = test: Immunomodulatory activity in ACI-to-Lewis rat heterotopic cardiac transplant model assessed as mean survival time at 0.02 mg/kg, im dosed from day of transplantation once daily for 14 consecutive days measured for 28 days; assay type: functional

Chain of High affinity nerve growth factor receptor (Homo sapiens) (P04629 33-796 limits assumed): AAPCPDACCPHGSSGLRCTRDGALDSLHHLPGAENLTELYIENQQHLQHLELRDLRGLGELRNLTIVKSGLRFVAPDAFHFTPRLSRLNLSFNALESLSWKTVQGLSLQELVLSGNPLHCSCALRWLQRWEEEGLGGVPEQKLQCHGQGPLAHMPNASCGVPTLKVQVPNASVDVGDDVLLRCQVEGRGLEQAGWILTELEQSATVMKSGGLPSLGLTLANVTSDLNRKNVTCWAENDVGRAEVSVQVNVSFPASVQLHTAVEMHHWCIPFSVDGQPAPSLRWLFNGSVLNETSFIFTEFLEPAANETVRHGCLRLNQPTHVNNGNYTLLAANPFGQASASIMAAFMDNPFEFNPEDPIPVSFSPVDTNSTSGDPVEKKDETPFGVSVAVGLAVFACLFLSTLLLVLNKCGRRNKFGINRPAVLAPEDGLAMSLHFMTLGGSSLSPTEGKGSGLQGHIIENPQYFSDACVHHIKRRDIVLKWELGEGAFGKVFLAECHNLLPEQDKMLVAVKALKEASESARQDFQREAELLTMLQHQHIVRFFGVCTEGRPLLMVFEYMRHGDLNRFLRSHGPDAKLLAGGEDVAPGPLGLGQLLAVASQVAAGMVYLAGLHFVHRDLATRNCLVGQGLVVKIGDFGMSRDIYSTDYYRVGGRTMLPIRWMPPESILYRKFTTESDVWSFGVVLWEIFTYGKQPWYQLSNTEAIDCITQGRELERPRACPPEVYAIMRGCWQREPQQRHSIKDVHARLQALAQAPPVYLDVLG
Chain of Tyrosine-protein kinase JAK2 (O60674 whole entry): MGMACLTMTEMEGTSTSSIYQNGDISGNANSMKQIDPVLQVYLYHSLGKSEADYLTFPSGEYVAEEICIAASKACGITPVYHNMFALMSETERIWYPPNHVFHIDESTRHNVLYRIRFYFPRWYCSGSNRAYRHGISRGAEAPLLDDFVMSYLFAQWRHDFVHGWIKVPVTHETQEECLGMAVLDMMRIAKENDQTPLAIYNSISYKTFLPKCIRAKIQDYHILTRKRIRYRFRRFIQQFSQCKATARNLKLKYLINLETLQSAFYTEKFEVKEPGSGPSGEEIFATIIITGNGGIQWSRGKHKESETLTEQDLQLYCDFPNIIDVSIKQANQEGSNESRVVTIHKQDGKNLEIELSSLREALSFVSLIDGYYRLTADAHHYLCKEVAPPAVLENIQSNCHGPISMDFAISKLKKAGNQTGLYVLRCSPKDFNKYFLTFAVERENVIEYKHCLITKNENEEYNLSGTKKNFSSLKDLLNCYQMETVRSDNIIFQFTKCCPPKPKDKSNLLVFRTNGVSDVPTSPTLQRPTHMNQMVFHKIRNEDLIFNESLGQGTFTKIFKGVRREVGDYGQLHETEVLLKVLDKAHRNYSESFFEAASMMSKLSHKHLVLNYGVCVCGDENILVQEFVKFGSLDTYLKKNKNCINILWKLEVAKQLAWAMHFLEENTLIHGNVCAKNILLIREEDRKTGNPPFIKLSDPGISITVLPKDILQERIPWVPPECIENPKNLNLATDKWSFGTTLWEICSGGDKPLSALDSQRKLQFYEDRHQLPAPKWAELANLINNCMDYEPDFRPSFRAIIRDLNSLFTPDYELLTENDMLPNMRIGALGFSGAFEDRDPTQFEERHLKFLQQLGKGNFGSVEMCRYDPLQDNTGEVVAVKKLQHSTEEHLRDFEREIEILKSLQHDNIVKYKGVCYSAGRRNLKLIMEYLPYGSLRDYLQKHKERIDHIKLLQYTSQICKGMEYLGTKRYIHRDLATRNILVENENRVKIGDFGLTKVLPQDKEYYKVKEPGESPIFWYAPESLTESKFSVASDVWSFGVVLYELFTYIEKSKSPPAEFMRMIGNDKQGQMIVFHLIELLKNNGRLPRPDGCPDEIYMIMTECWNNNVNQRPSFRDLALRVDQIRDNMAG
Chain of Tyrosine-protein kinase JAK1 (P23458 whole entry): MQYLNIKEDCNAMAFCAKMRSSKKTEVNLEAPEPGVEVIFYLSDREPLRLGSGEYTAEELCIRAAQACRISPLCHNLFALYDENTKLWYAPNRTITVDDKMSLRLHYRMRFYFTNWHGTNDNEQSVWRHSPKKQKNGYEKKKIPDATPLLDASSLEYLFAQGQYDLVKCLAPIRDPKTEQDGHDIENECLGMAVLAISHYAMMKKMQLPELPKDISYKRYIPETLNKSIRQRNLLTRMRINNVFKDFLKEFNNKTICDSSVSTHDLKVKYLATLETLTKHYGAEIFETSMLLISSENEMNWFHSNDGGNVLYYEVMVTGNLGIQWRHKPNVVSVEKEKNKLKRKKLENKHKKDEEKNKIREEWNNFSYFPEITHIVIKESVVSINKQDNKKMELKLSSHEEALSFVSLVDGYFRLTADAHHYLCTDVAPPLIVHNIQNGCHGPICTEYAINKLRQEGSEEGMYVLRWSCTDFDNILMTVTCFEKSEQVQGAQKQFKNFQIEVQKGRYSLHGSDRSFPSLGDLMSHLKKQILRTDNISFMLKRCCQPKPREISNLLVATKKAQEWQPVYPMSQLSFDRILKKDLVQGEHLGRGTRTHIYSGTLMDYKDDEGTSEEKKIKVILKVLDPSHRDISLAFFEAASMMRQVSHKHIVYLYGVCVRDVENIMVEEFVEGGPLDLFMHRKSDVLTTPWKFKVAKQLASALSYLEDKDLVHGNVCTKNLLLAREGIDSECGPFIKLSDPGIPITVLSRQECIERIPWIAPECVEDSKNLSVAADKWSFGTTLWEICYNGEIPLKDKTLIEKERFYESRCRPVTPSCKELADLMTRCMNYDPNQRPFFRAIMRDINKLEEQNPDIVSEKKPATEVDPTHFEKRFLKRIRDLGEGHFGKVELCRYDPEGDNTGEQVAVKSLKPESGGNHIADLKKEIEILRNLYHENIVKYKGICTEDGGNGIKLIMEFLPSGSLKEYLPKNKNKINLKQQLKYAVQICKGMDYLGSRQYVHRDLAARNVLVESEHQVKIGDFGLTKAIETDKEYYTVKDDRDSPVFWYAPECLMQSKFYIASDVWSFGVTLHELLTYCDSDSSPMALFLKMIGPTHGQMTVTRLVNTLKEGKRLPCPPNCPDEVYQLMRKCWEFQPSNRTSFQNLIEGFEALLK
Chain of Voltage-gated inwardly rectifying potassium channel KCNH2 (Q12809 whole entry): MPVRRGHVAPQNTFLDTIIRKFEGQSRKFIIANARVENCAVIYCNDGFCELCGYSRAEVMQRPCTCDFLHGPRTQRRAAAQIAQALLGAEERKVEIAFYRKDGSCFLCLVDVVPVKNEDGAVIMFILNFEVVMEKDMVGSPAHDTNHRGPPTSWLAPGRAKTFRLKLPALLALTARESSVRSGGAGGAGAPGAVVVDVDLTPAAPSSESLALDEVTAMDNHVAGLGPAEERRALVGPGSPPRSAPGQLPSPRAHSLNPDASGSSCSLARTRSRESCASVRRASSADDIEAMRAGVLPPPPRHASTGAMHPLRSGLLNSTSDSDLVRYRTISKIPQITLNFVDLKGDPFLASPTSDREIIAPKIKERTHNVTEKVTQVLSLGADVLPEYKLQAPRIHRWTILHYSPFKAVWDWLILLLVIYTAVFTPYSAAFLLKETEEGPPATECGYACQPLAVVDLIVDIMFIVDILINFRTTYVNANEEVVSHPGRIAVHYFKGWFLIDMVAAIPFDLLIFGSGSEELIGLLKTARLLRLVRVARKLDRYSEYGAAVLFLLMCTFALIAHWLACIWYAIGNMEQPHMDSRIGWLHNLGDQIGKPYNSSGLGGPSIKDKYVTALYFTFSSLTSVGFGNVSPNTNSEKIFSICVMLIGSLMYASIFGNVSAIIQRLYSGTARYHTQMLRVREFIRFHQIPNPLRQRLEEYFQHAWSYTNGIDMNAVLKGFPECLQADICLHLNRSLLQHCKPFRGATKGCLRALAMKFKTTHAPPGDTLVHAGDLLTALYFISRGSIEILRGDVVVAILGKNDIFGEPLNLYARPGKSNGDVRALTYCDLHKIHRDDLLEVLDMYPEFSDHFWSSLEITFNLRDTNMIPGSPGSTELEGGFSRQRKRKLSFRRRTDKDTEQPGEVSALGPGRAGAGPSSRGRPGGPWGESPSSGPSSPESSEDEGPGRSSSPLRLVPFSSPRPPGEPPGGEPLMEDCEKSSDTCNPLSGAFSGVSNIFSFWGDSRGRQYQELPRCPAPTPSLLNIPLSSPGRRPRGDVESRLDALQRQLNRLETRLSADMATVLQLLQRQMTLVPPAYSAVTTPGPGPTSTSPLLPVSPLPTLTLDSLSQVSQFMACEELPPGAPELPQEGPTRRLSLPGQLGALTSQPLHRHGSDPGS
Chain of Aurora kinase C (Homo sapiens) (Q9UQB9 whole entry): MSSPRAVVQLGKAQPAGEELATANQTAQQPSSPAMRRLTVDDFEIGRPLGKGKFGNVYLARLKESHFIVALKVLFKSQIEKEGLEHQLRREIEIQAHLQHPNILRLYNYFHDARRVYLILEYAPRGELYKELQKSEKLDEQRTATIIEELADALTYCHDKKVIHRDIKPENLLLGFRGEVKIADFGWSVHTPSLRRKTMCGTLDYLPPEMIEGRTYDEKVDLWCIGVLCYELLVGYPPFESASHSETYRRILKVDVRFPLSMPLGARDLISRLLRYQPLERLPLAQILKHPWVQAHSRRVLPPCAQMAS
Chain of Casein kinase I isoform delta (Homo sapiens) (P48730 whole entry, looked up, canonical isoform): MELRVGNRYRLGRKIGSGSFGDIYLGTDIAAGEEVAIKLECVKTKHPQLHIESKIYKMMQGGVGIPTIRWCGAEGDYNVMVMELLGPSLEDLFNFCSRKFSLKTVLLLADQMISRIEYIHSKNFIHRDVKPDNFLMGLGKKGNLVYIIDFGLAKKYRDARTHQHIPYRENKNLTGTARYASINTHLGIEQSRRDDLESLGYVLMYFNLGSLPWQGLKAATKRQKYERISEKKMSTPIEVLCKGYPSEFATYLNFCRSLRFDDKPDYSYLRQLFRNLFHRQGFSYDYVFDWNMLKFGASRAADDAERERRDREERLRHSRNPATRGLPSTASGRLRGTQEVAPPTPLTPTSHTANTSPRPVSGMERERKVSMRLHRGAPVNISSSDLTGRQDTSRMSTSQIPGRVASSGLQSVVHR

## Cc1nc2cc(Nc3cc(NC4CCN(c5ccc(C#N)cn5)CC4)c(C(N)=O)cn3)ccc2o1
[1]
  IC50: 400 nM
[2]
  IC50: 22 nM

## N#Cc1ccc(N2CCC(Nc3cc(Nc4ccccc4)ncc3C(N)=O)CC2)nc1
[1]
  IC50: 190 nM
[2]
  IC50: 18 nM

## Cc1cncc(Nc2cc(NC3CCN(c4ccc(C#N)cn4)CC3)c(C(N)=O)cn2)n1
[1]
  IC50: 4 nM
[2]
  IC50: 1 nM
[3]
  IC50: 1.9 nM
[4]
  IC50: 5400 nM

## Cc1nccc(Nc2cc(NC3CCN(c4ccc(C#N)cn4)CC3)c(C(N)=O)cn2)n1
[1]
  IC50: 3.2 nM
[3]
  IC50: 5.4 nM
[4]
  IC50: 8100 nM

## Cc1cnc(Nc2cc(NC3CCN(c4ccc(C#N)cn4)CC3)c(C(N)=O)cn2)cn1
[1]
  IC50: 5.3 nM
[2]
  IC50: 1.1 nM
[3]
  IC50: 6.7 nM
[4]
  IC50: 4800 nM

## CN(c1ccccc1)c1cc(NCc2ccccc2)c(C(N)=O)cn1
[2]
  IC50: > 1000 nM
[5]
  inhibition: 40%

## Cc1nccc(Nc2cc(NC3CCN(c4ccc(C#N)cc4)CC3)c(C(N)=O)cn2)n1
[6]
  inhibition: 10%
[7]
  Papp: > 30 ×10⁻⁶ cm/s
[1]
  IC50: 3.5 nM
Rattus norvegicus [8]
  MST: 22.5 days
[9]
  inhibition: 49%
[10]
  inhibition: 27%
[11]
  half-life: 3.4 h
[12]
  inhibition: 96%
[13]
  inhibition: 84%
[14]
  inhibition: 26%
[15]
  inhibition: 3%
[16]
  AUC(0-t) at 24 h: 278 ng·h/mL
[17]
  inhibition: 76%
[18]
  Tmax: 0.4 h
[19]
  inhibition: 33%
[20]
  inhibition: 11%
[21]
  inhibition: 28%
[22]
  inhibition: 49%
[23]
  inhibition: 18%
[24]
  inhibition: 54%
[25]
  inhibition: 96%
[26]
  CLint scaled: 109 mL/min/kg
[27]
  Cmax: 52.9 ng/mL
[28]
  inhibition: 14%
[29]
  bioavailability: 23.6%
[3]
  IC50: 4.2 nM
[30]
  inhibition: 94%
[31]
  inhibition: -2%
[32]
  AUC(0-t) at 24 h: 1180 ng·h/mL
[33]
  inhibition: 25%
[34]
  inhibition: -1%
[35]
  inhibition: 19%
[36]
  clearance: 14.3 mL/min/kg
[37]
  Vd: 3.5 L/kg
[4]
  IC50: > 100000 nM
[38]
  CLint scaled: 146 mL/min/kg
[39]
  inhibition: 8%
[40]
  inhibition: 8%

## N#Cc1ccc(N2CCC(Nc3cc(Nc4ccccn4)ncc3C(N)=O)CC2)nc1
[2]
  IC50: 0.46 nM
[3]
  IC50: 2.9 nM
[4]
  IC50: 360 nM

## Cc1nc2ccc(Nc3cc(NC4CCN(c5ccc(C#N)cn5)CC4)c(C(N)=O)cn3)cc2o1
[1]
  IC50: 130 nM
[2]
  IC50: 25 nM

## N#Cc1ccc(N2CCC(Nc3cc(Nc4ccncn4)ncc3C(N)=O)CC2)nc1
[1]
  IC50: 5.5 nM
[2]
  IC50: 0.61 nM
[3]
  IC50: 3.5 nM
[4]
  IC50: 17000 nM

## NC(=O)c1cnc(N)cc1NCc1ccccc1
[2]
  IC50: > 1000 nM
[5]
  inhibition: 41%

## N#Cc1ccc(N2CCC(Nc3cc(Nc4cnccn4)ncc3C(N)=O)CC2)nc1
[1]
  IC50: 4.1 nM
[2]
  IC50: 0.72 nM
[3]
  IC50: 2.5 nM
[4]
  IC50: 7700 nM

## Cc1nccc(Nc2cc(N[C@@H]3CCN(c4ccc(C#N)cn4)C[C@@H]3F)c(C(N)=O)cn2)n1
[3]
  IC50: 0.24 nM
[4]
  IC50: > 100000 nM

## C[C@@H]1CCCC[C@@H]1Nc1cc(Nc2ccccc2)ncc1C(N)=O
[2]
  IC50: 37 nM

## C=CC[C@@H]1/C=C(\C)C[C@H](C)C[C@H](OC)[C@H]2O[C@@](O)(C(=O)C(=O)N3CCCC[C@H]3C(=O)O[C@H](/C(C)=C/[C@@H]3CC[C@@H](O)[C@H](OC)C3)[C@H](C)[C@@H](O)CC1=O)[C@H](C)C[C@@H]2OC [TACROLIMUS ANHYDROUS]
Rattus norvegicus [41]
  MST: 6.5 days
